Test results published in ChEMBL document CHEMBL1649111, “Restoration of susceptibility of intracellular methicillin-resistant Staphylococcus aureus to beta-lactams: comparison of strains, cells, and antibiotics” (Antimicrob Agents Chemother, 2008).
≈ marks a conversion by molar mass, not a printed value.

Legend:
[1] = test system: Staphylococcus aureus; assay: Antimicrobial activity against intracellular beta-lactamase negative methicillin-susceptible Staphylococcus aureus ATCC 25923 infected in human keratinocytes assessed as decrease in bacterial growth after 24 hrs at pH 7.4; assay type: functional, organism-based; details: ATCC 25923, 24 h
Outline: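 Primary human skin keratinocytes or Calu-3 bronchial epithelial cells, given an inoculum of 5 × 10⁷ to 1 × 10⁸ bacteria/ml and 2 h for internalization. Post-phagocytosis load 1.5 × 10⁶ to 3.0 × 10⁶ CFU per mg cell protein. Cloxacillin dose range in mg/liter for 24 h, n = 3. Hill-derived Emin, Emax and EC50; static concentration interpolated.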

[2] = test system: Staphylococcus aureus; assay: Antimicrobial activity against intracellular beta-lactamase negative methicillin-susceptible Staphylococcus aureus ATCC 25923 infected in human Calu3 cells assessed as increase in bacterial count from original inoculum at low compound concentration after 24 hrs at pH 7.4; assay type: functional, Calu-3
Outline: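 Primary human skin keratinocytes or Calu-3 bronchial epithelial cells infected with MSSA ATCC 25923 at 5 × 10⁷ to 1 × 10⁸ bacteria/ml, 2 h internalization. Postphagocytosis inoculum 1.5 × 10⁶ to 3.0 × 10⁶ CFU/mg protein. Cloxacillin concentration range for 24 h; CFU/mg protein change vs. inoculum (n = 3). Hill fit gives Emin/Emax; static concentration by graphical interpolation.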

[3] = test system: Staphylococcus aureus; assay: Antimicrobial activity against Panton-valentine leukocidin positive community acquired methicillin-resistant Staphylococcus aureus N4042228 by broth microdilution method at pH 7.4; assay type: functional
Outline: (§1)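 Minimal inhibitory concentration by broth microdilution at pH 7.4, read in mg/liter. The MRSA genotype was confirmed by mecA PCR, and the SCCmec subgroup was assigned by multiplex PCR.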

[4] = test system: Staphylococcus aureus; assay: Antimicrobial activity against hospital acquired methicillin-resistant and vancomycin-intermediate Staphylococcus aureus NRS18 obtained from patient with wound, skin and soft tissue infection by broth microdilution method at pH 7.4; assay type: functional; outline: as §1
[5] = test system: Staphylococcus aureus; assay: Antimicrobial activity against hospital acquired methicillin-resistant and vancomycin-intermediate Staphylococcus aureus VRS2 obtained from patient with wound, skin and soft tissue infection by broth microdilution method at pH 7.4; assay type: functional; outline: as §1
[6] = test system: Staphylococcus aureus; assay: Antimicrobial activity against animal acquired methicillin-resistant Staphylococcus aureus N7112046 by broth microdilution method at pH 7.4; assay type: functional
[7] = test system: Staphylococcus aureus; assay: Antimicrobial activity against hospital acquired methicillin-resistant Staphylococcus aureus ATCC 33591 by broth microdilution method at pH 5.5; assay type: functional
[8] = test system: Staphylococcus aureus; assay: Antimicrobial activity against hospital acquired methicillin-resistant and […] Staphylococcus aureus VRS2 obtained from patient with wound, skin and soft tissue infection by broth microdilution method at pH 5.5; assay type: functional
[9] = test system: Staphylococcus aureus; assay: (§2) Antimicrobial activity against Panton-valentine leukocidin positive community acquired methicillin-resistant Staphylococcus aureus N4090440 obtained from wound infection of patient infected in human THP-1 cells assessed as increase in bacterial count from original inoculum at low compound concentration after 24 hrs at pH 5.5; assay type: functional
Outline: (§3)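 Bacteria phagocytosed by unactivated human THP-1 macrophages, then incubated 24 h with extracellular antibiotic at about 0.01× to 100× the pH 5.5 broth MIC. CFU per mg cell protein counted against the original inoculum, n = 3. A Hill-equation fit (slope factor 1) gave Emin and Emax, extrapolated to infinitely low and high concentration, and EC50. Static concentration was graphically interpolated.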

[10] = test system: Staphylococcus aureus; assay: Antimicrobial activity against hospital acquired methicillin-resistant and vancomycin-intermediate Staphylococcus aureus VRS2 obtained from wound, skin and soft tissue infection of patient infected in human THP-1 cells assessed as increase in bacterial count from original inoculum at low compound concentration after 24 hrs at pH 5.5; assay type: functional
Outline: (§4)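 Human THP-1 macrophages infected with each S. aureus strain. Cloxacillin added extracellularly at about 0.01× to 100× the broth MIC measured at pH 5.5, with gentamicin 0.5 mg/liter to stop extracellular growth. Incubated 24 h. CFU counted per mg cell protein as change from the post-phagocytosis inoculum, n = 3. Emin, Emax and EC50 from a Hill fit; static concentration by graphical interpolation.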

[11] = test system: Staphylococcus aureus; assay: Antimicrobial activity against hospital acquired methicillin-resistant Staphylococcus aureus ATCC 33591 infected in human THP-1 cells assessed as decrease in bacterial count from original inoculum at high compound concentration after 24 hrs at pH 5.5; assay type: functional; outline: as §3
[12] = test system: Staphylococcus aureus; assay: Antimicrobial activity against constitutive beta-lactamase negative methicillin-resistant Staphylococcus aureus COL NRS100 infected in human THP-1 cells assessed as decrease in bacterial count from original inoculum at high compound concentration after 24 hrs at pH 5.5; assay type: functional; outline: as §3
[13] = test system: Staphylococcus aureus; assay: Antimicrobial activity against hospital acquired methicillin-resistant Staphylococcus aureus N4120032 obtained from wound infection opf patient infected in human THP-1 cells assessed as decrease in bacterial count from original inoculum at high compound concentration after 24 hrs at pH 5.5; assay type: functional; outline: as §3
[14] = test system: Staphylococcus aureus; assay: as §2, with “decrease” for “increase”, “high” for “low”; assay type: functional; outline: as §3
[15] = test system: Staphylococcus aureus; assay: Antimicrobial activity against animal acquired methicillin-resistant Staphylococcus aureus N7112046 infected in human THP-1 cells assessed as decrease in bacterial count from original inoculum at high compound concentration after 24 hrs at pH 5.5; assay type: functional; outline: as §3
[16] = test system: Staphylococcus aureus; assay: Antimicrobial activity against beta-lactamase negative methicillin-susceptible Staphylococcus aureus ATCC 25923 infected in human THP-1 cells assessed as decrease in bacterial growth after 24 hrs at pH 5.5; assay type: functional, organism-based; details: ATCC 25923, THP-1, 24 h; outline: as §3
[17] = test system: Staphylococcus aureus; assay: Antimicrobial activity against hospital acquired methicillin-resistant Staphylococcus aureus ATCC 33591 infected in human THP-1 cells assessed as decrease in bacterial growth after 24 hrs at pH 5.5; assay type: functional, organism-based; details: ATCC 33591, THP-1, 24 h; outline: as §3
[18] = test system: Staphylococcus aureus; assay: Antimicrobial activity against hospital acquired methicillin-resistant Staphylococcus aureus N4120210 obtained from urinary tract infection of patient infected in human THP-1 cells assessed as decrease in bacterial growth after 24 hrs at pH 5.5; assay type: functional, organism-based; details: N4120210, THP-1, Urine
Outline: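 THP-1 macrophages were infected, then incubated 24 h with cloxacillin at extracellular concentrations from about 0.01× to 100× the MIC measured in broth at pH 5.5, with gentamicin 0.5 mg/liter to block extracellular growth. CFU per mg cell protein were counted as change from the original inoculum (n = 3). A Hill-equation fit gave Emax, EC50 (multiples of MIC) and static concentration.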

[19] = test system: Staphylococcus aureus; assay: Antimicrobial activity against hospital acquired methicillin-resistant and vancomycin-intermediate Staphylococcus aureus NRS18 obtained from wound, skin and soft tissue infection of patient infected in human THP-1 cells assessed as decrease in bacterial growth after 24 hrs at pH 5.5; assay type: functional, organism-based; details: NRS18, THP-1, 24 h; outline: as §3
[20] = test system: Staphylococcus aureus; assay: Antimicrobial activity against hospital acquired methicillin-resistant and vancomycin-intermediate Staphylococcus aureus VRS2 obtained from wound, skin and soft tissue infection of patient infected in human THP-1 cells assessed as decrease in bacterial growth after 24 hrs at pH 5.5; assay type: functional, cell-based; details: VRS2, THP-1, 24 h; outline: as §4
[21] = test system: Staphylococcus aureus; assay: Bacteriostatic activity against beta-lactamase negative methicillin-susceptible Staphylococcus aureus ATCC 25923 infected in human THP-1 cells assessed as decrease in bacterial growth after 24 hrs at pH 5.5; assay type: functional
Outline: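 MSSA ATCC 25923 phagocytized by unactivated THP-1 macrophages; extracellular antibiotic from about 0.01× to 100× the broth MIC at pH 5.5, with gentamicin 0.5 mg/liter to block extracellular growth. CFU per mg cell protein counted at 24 h vs. original inoculum (n = 3). A Hill equation (slope factor 1) gives Emin/Emax, extrapolated to infinitely low/high concentration. Static concentration is read by graphical interpolation.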

For Cc1onc(-c2ccccc2Cl)c1C(=O)N[C@@H]1C(=O)N2[C@@H]1SC(C)(C)[C@@H]2C(=O)O [CLOXACILLIN], the EC50 [1] was 0.42 µg/mL (≈ 0.964 µM), the log10cfu [2] was 3.19 and the MIC [3] was 0.5 µg/mL (≈ 1.15 µM). The MIC [4] was 8 µg/mL (≈ 18.4 µM), the MIC [5] was 32 µg/mL (≈ 73.4 µM) and the MIC [6] was 512 µg/mL (≈ 1170 µM). For the same compound, the MIC [7] was 0.06 µg/mL (≈ 0.138 µM), the MIC [8] was 0.06 µg/mL (≈ 0.138 µM) and the log10cfu [9] was 2.51. For the same compound, the log10cfu [10] was 1.69, the log10cfu [11] was 0.55 and the log10cfu [12] was 0.78. It also gave a log10cfu [13] of 0.74, a log10cfu [14] of 0.45 and a log10cfu [15] of 0.72. For the same compound, the EC50 [16] was 4.44 ×MIC, the EC50 [17] was 4.25 ×MIC and the EC50 [18] was 8.51 ×MIC. It also gave an EC50 [19] of 3.96 ×MIC, an EC50 [20] of 3.63 ×MIC and an Activity [21] of 11 ×MIC.
